Results from ChEMBL document CHEMBL1158959, “Antitumor agents, 119. Kansuiphorins A and B, two novel antileukemic diterpene esters from Euphorbia kansui” (J Nat Prod, 1991).
Converted amounts (≈) assume the structure as drawn. The source made the active and inactive calls. No cut-off for these calls is given here.

Tests used:
P388 [1] = test: In vivo antileukemic activity in mouse P388 cells at 0.1 mg/kg relative to control; type: functional
Procedure, shortened: (§1)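 In vivo P-388 lymphocytic leukemia model run by standard National Cancer Institute procedures; activity is reported as T/C (%), treated relative to control.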

MOLT-4 = test: Cytotoxicity against human MOLT4 cells; type: functional, cell-based
HL-60(TB) = test: Cytotoxicity against human HL-60(TB) cells; type: functional, cell-based
K562 = test: Cytotoxicity against human K562 cells; type: functional, cell-based
[2] = Cytotoxicity against human NCI-H322 cells; type: functional, cell-based
HOP-62 = test: Cytotoxicity against human HOP62 cells; type: functional, cell-based
SW-620 = test: Cytotoxicity against human SW620 cells; type: functional, cell-based
SK-MEL-5 = test: Cytotoxicity against human SK-MEL-5 cells; type: functional, cell-based
RPMI-7951 = test: Cytotoxicity against human RPMI7951 cells; type: functional, cell-based
Malme-3M = test: Cytotoxicity against human MALME-3M cells; type: functional, cell-based
A498 = test: Cytotoxicity against human A498 cells; type: functional, cell-based
A704 = test: Cytotoxicity against human A704 cells; type: functional, cell-based
SN12K1 = test: Cytotoxicity against human SN12K1 cells; type: functional, cell-based
P388 [3] = test: Cytotoxicity against adriamycin-resistant mouse P388 cells; type: functional, cell-based
NCI-H522 = test: Cytotoxicity against human NCI-H522 cells; type: functional, cell-based
H125 = test: Cytotoxicity against human H125 cells; type: functional, cell-based
NCI-H23 = test: Cytotoxicity against human H23 cells; type: functional, cell-based
EKVX = test: Cytotoxicity against human EKVX cells; type: functional, cell-based
NCI-H82 = test: Cytotoxicity against human H82 cells; type: functional, cell-based
NCI-H524 = test: Cytotoxicity against human NCI-H524 cells; type: functional, cell-based
NCI-H146 = test: Cytotoxicity against human NCI-H146 cells; type: functional, cell-based
DLD-1 = test: Cytotoxicity against human DLD1 cells; type: functional, cell-based
HCC 2998 = test: Cytotoxicity against human HCC2998 cells; type: functional, cell-based
MCF7 = test: Cytotoxicity against human MCF7 cells; type: functional, cell-based
NCI/ADR-RES = test: Cytotoxicity against human MCF7/ADR cells; type: functional, cell-based
U-251 = test: Cytotoxicity against human U251 cells; type: functional, cell-based
SNB-19 = test: Cytotoxicity against human SNB19 cells; type: functional, cell-based
SNB44 = test: Cytotoxicity against human SNB44 cells; type: functional, cell-based
SNB-75 = test: Cytotoxicity against human SNB75 cells; type: functional, cell-based
SK-MEL-2 = test: Cytotoxicity against human SK-MEL-2 cells; type: functional, cell-based
OVCAR-8 = test: Cytotoxicity against human OVCAR8 cells; type: functional, cell-based
OVCAR-5 = test: Cytotoxicity against human OVCAR5 cells; type: functional, cell-based
UO-31 = test: Cytotoxicity against human UO31 cells; type: functional, cell-based
NCI-H69 = test: Cytotoxicity against human H69 cells; type: functional, cell-based
P388 [4] = test: In vivo antileukemic activity in mouse P388 cells at 0.5 mg/kg relative to control; type: functional; procedure, shortened: as §1

CCCCCCCCCCCCCCCC(=O)OCC1=C[C@@H]2C(=O)[C@]3(C=C(C)[C@H](OC(=O)C(C)C(C)C)[C@@]3(O)[C@@H]1O)[C@H](C)C[C@]1(OC(=O)CCCCCCCCCCC)[C@H]2C1(C)C (stereo not given in full) [KANSUIPHORIN A]
T/C (P388 [1]): >=176%
IC50 (MOLT-4): 0.13 µg/mL (≈ 0.147 µM)
IC50 (HL-60(TB)): 0.03 µg/mL (≈ 0.034 µM)
IC50 (K562): 0.03 µg/mL (≈ 0.034 µM)
IC50 [2]: 0.33 µg/mL (≈ 0.374 µM)
IC50 (HOP-62): 0.06 µg/mL (≈ 0.0679 µM)
IC50 (SW-620): 0.08 µg/mL (≈ 0.0906 µM)
IC50 (SK-MEL-5): 0.14 µg/mL (≈ 0.158 µM)
IC50 (RPMI-7951): 0.05 µg/mL (≈ 0.0566 µM)
IC50 (Malme-3M): 0.32 µg/mL (≈ 0.362 µM)
IC50 (A498): 0.02 µg/mL (≈ 0.0226 µM)
IC50 (A704): 0.03 µg/mL (≈ 0.034 µM)
IC50 (SN12K1): 0.07 µg/mL (≈ 0.0792 µM)
Activity (P388 [3]): inactive
Activity (NCI-H522): inactive
Activity (H125): inactive
Activity (NCI-H23): inactive
Activity (EKVX): inactive
Activity (NCI-H82): inactive
Activity (NCI-H524): inactive
Activity (NCI-H146): inactive
Activity (DLD-1): inactive
Activity (HCC 2998): inactive
Activity (MCF7): inactive
Activity (NCI/ADR-RES): inactive
Activity (U-251): inactive
Activity (SNB-19): inactive
Activity (SNB44): inactive
Activity (SNB-75): inactive
Activity (SK-MEL-2): inactive
Activity (OVCAR-8): inactive
Activity (OVCAR-5): inactive
Activity (UO-31): inactive
Activity (NCI-H69): inactive

CCCCCCCCCCCCCCCC(=O)OC[C@@]12O[C@@H]1[C@@H]1C(=O)[C@]3(C=C(C)[C@H](OC(=O)C(C)C(C)C)[C@@]3(O)[C@@H]2O)[C@H](C)C[C@]2(OC(=O)CCCCCCCCCCC)[C@H]1C2(C)C (stereo not given in full) [KANSUIPHORIN B]
T/C (P388 [4]): >=177%
